HePTP inhibitor – inhibitors of human HePTP phosphatase, primary screen, biochemical, absorbance, leukemia target; Tyrosine-protein phosphatase non-receptor type 7 (Homo sapiens), P35236; recombinant HePTP phosphatase activity, OD absorbance; inhibition, % at 20 µM; 110,000 tested, 0.64% active; AID 521, 2006; in the data active = inhibition above about 50%; inconclusive = no clear call, values can overlap the other calls;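 note: plate controls were vehicle for no effect and reference inhibitor for full effect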
Target sequence (P35236 whole entry, looked up): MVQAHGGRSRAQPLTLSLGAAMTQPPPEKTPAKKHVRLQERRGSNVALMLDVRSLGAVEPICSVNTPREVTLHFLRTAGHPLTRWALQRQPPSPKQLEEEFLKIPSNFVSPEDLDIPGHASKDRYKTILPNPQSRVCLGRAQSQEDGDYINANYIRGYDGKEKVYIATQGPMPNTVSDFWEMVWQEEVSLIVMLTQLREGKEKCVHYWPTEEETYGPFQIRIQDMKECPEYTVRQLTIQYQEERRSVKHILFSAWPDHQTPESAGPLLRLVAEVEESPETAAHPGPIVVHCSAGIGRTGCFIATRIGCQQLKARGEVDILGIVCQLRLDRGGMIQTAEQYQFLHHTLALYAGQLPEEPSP
M1 ag – M1 muscarinic receptor agonists, primary screen, CHO-M1 cells, Fluo-4 calcium, agonist mode. Muscarinic acetylcholine receptor M1. Fluo-4 calcium fluorescence; active compounds read high. B-score at 10 µM. 64,000 tested, 3% active. AID 626, 2007;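 active = fluorescence rise, raw or as B-score row- and column-corrected plate score, outside the 99.7% band of its plate's samples, either direction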
SF1 activator – activators of human SF-1, primary screen, cell-based, CHO-K1, Gal4-SF-1 LBD, luciferase luminescence; Steroidogenic factor 1 (Homo sapiens), Q13285; CHO-K1 Gal4-SF-1 LBD luciferase reporter; % increase over DMSO SF-1-specific signal; activation, % at 10 µM; 65,000 tested, 1.9% active; AID 522, 2006;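 active = activation above the mean activation of all tested compounds plus 3 SD, cut at about 50% in these data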
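Material: Gal4–SF-1 LBD one-hybrid luciferase reporter in CHO-K1 cells | Amount: 4,000 cells per well | Compound dosing: 10 µM single point, 1% DMSO | Schedule: 20 h compound treatment, 37 °C | Measured by: SteadyLite luciferase luminescence | Evaluation: Percent activation versus DMSO | Control set: DMSO-treated SF-1-transfected cells as negative, DMSO-treated mock-transfected cells lacking SF-1 as background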
RORa activator – activators of orphan receptor RORA, primary screen, cell-based, luminescence; CHO-K1 Gal4-RORA LBD luciferase reporter; percent increase over mock-subtracted basal signal; activation, % at 10 µM; 65,000 tested, 1.5% active;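 active = activation above the mean of all tested compounds plus 3 SD, cut at about 49% in these data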;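 note: 0% = DMSO-treated RORA cells and 100% = added signal equal to DMSO minus mock-transfected cells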
D1 mod – D1 CRE-luciferase signal change, two-sided – cell-based, HEK293 D1, dopamine EC30, D1 allosteric modulator project, primary screen; D(1A) dopamine receptor (Homo sapiens), P21728; dopamine EC30 potentiation; actives deviate in either direction; B-score at 10 µM; 58,000 tested, 5.9% active; AID 641, 2007;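 active = luminescence count or its row- and column-corrected plate score outside the 99.7% band of the plate's sample wells, on either side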
M1 antagonist – antagonists of rat M1 muscarinic receptor | B-score at 10 µM | 64,000 tested, 3.4% active | AID 628, 2007 | CHO-M1 cells, Fluo-4 calcium, ACh EC80 antagonist mode; active compounds read low | Muscarinic acetylcholine receptor M1 (Rattus norvegicus), P08482;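 active = calcium fluorescence response, raw or row-and-column corrected B-score, differing from the plate sample mean either way at a set confidence level, mostly lower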
M1 agonist conf – rat M1 muscarinic receptor agonists, confirmation, CHO-M1 cells, Fluo-4 calcium, duplicate retest; fluorescence change (max-min) at 10 µM; 1,700 tested, 19% active; shares compounds with M1 ag; Fluo-4 calcium fluorescence, agonist mode; actives lie on both sides;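 active = fluorescence change differs from the solvent-only DMSO control mean at a set confidence level in both duplicate runs; inconclusive = differs from solvent-only control mean in just one of two runs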;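 note: an EC20 dose of acetylcholine follows compound addition during the same imaging run; raw fluorescence intensity difference in instrument units with no normalization to controls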
M4 ag counter – agonist activity at rat M4 receptor, confirmation, counter-screen for M1 allosteric modulator project, cell-based, agonist mode | shares compounds with M1 ag | CHO M4/Gqi5 cells, Fluo-4 calcium fluorescence; actives lie on both sides | fluorescence change (max-min) at 10 µM | 1,700 tested, 9% active | AID 1741, 2009;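 active = fluorescence change differing from the plate's solvent-only control wells at 99.7% confidence in both duplicates, whether higher or lower; inconclusive = differs from solvent controls in only one of two duplicates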
* marks the source's active call; other numbers are inactive results; ? = inconclusive; . = not tested or not shown; ! = not active in a repeat. Rows were chosen to be rich in hits. Some 8.2% of all compounds tested hit in one or more screens of this group.

SMILES	HePTP inhibitor	M1 ag	SF1 activator	RORa activator	D1 mod	M1 antagonist	M1 agonist conf	M4 ag counter
COc1ccc(NC(=O)CNS(=O)(=O)c2ccccc2)cc1Cl	-1	1.4	0	-2	0.73	-0.36	.	.
Cc1nc2ccccc2nc1-c1ccc([N+](=O)[O-])cc1	-1	.	.	.	.	.	.	.
COc1ccc(-n2nnnc2SCC(=O)c2ccc(O)c(O)c2)cc1	4	11*	-23	-15	-0.93	-0.0092	-7.3	-54
O=C(Nc1ccccc1N1CCN(C(=O)c2ccc(Cl)cc2)CC1)c1ccc2c(c1)OCO2	2	-2.2*	27	4	-0.63	0.014	-26	-28
COc1ccc(COCC(O)CN2CCN(Cc3ccccc3)CC2)cc1OC (stereo not drawn)	10	.	.	.	.	.	.	.
CN1C=CC(=C2C(=O)c3ccccc3C2=O)C=C1	10	33*	16	52*	-3.1	2.6*	-30	?
CCOC(=O)Cn1c(=O)c2c(nc(Br)n2Cc2ccccc2)n(C)c1=O	-4	-0.19	0	-16	0.18	0.38	.	.
O=c1oc2c3c4c(cc2c2c1CCC2)OCCN4CCC3	-4	24*	-21	0	1.3	-1.4	111*	93
CN(C)c1ccc(N/C=C/C(=O)c2ccccc2)cc1	5	2.5*	-66	-29	-4.4*	-0.065	?	-8.6
O=C(c1ccc2nc(N3CCOCC3)sc2c1)N1CCCC1	12	0.011	0	14	2.3	0.052	.	.
CCN(CC)c1ccc2c(C)c(CN3CCOCC3)c(=O)oc2c1	2	7.1*	4	-2	0.13	-2.9*	43	-0.89
COc1nc(Nc2ccc(-c3nc4ccccc4o3)cc2)nc(N2CCOCC2)n1	9	0.45	-4	-1	-0.31	1.5	.	.
c1cc2c(cc1-c1cnc3n1CCC3)OCCO2	3	2.6*	-3	-3	-2.8	-2.5	?	-61
Brc1ccc(-c2nnc3sc(CN4CCc5ccccc5C4)cn23)cc1	-4	-0.58	-1	13	1.6	0.68	.	.
CCOC(=O)Cn1c(=O)oc2cc(S(=O)(=O)Nc3ccc(F)cc3)ccc21	-6	3.8*	0	15	0.37	-1.1	37	2.6
Cc1cccc(Cn2cnc3c(nnn3Cc3ccccc3F)c2=O)c1	1	11*	13	19	-0.14	-2.7*	-34*	-72
CN(CCCNC(=O)c1cccc(N2CCCC2=O)c1)c1ccccc1	8	-0.54	-1	-17	.	0.82	.	.
O=C(CCc1nc2ccccc2c(=O)[nH]1)N1CCN(C/C=C/c2ccccc2)CC1	9	9.4*	-36	-32	0.065	-0.84	31	-25
CCOCCCn1cnc2c(c1=O)c1nc3ccccc3nc1n2-c1ccccc1	9	3.9*	-5	-35	0.6	0.058	?	-37
CC1(C)NC(=O)N(CC(O)COc2ccccc2C(=O)Nc2ccccc2)C1=O (stereo not drawn)	4	5.4*	3	-20	.	-2.4	?	-42
COc1cccc(C(=O)Nc2ccccc2N2CCOCC2)c1	4	0	6	-3	-0.014	-0.14	.	.
COCCCn1c(SCC(=O)NCc2ccco2)nc2sc3c(c2c1=O)CCC3	6	-0.3	-10	-8	0.26	0.97	.	.
O=C(Oc1ccc(OC(=O)c2ccncc2)cc1)c1ccncc1	6	-0.27	-2	9	-0.42	0.44	.	.
COC(=O)C1=C(N)Oc2cc(N(C)C)ccc2C1c1ccccc1OC (stereo not drawn)	-4	10*	11	49*	0.54	-0.7	18	-20
Cc1ccc(OCC(=O)Nc2ccc(-c3nc4ncccc4o3)cc2)c(C)c1	104*!	3.3*	5	5	0.41	-1.2	?	-49
SMILES	HePTP inhibitor	M1 ag	SF1 activator	RORa activator	D1 mod	M1 antagonist	M1 agonist conf	M4 ag counter
O=C(COc1cccc(NC(=O)c2ccco2)c1)c1ccc(F)cc1	-2	5.7*	31	10	-0.0021	-1.1	?	?
COc1ccc(CNC(=O)Cc2nn(C)c(=O)c3ccccc23)cc1	10	11*	-42	-42	-0.81	-0.48	8.4	3.6
Cc1cc(C)nc(NC2=NCC(=O)N2c2cccc(Cl)c2)n1	2	-0.28	1	0	-0.0094	0.58	.	.
CCC(=O)Nc1cccc(NC(=O)CSc2nnnn2C)c1	8	0.4	-1	-11	0.51	-0.95	.	.
N#Cc1c(-c2ccc3c(c2)OCO3)csc1N	-12	3.2*	36	38	.	-0.048	-0.042	-29
O=C(Nc1ccc2oc(-c3ccc(F)cc3)nc2c1)c1ccc([N+](=O)[O-])cc1Cl	0	.	.	.	.	.	.	.
O=C1C(Cl)=C(Nc2ccccc2)C(=O)N1c1cccc(Cl)c1	6	.	.	.	.	.	.	.
Cc1ccc(-n2c(SCC(=O)Nc3ccc4c(c3)OCO4)nnc2-c2cccs2)cc1	-3	0.71	-3	7	0.72	-0.27	.	.
Cc1nc(C)c(-c2csc(Nc3ccc(O)cc3)n2)s1	7	.	.	.	.	.	.	.
CCC(C)c1c(O)nc(SCC(=O)N2CCOCC2)[nH]c1=O (stereo not drawn)	-2	1.8	7	-3	1.5	0.38	.	.
O=C(C1CCN(Cc2cc(Cl)ccc2O)CC1)N1CCN(Cc2ccccc2)CC1	-5	5.6*	4	1	-0.78	0.17	?	-41
COc1ccccc1CCn1cnc2c3cc(C)ccc3n(C)c2c1=O	2	1.8*	-2	-3	.	-0.44	?	-81
Oc1ccc2cccnc2c1	-6	15*	2	0	-0.98	-0.007	112*	46

Screening data deposited in PubChem by several laboratories.
